Assay results as given in ChEMBL document CHEMBL3817843, “Understanding Oxadiazolothiazinone Biological Properties: Negative Inotropic Activity versus Cytochrome P450-Mediated Metabolism” (J Med Chem, 2016).

Legend:
Left cardiac atrium [1] = assay: Negative inotropic activity in potassium depolarized guinea pig left atrium assessed as reduction in developed tension at 50 uM after 30 mins; format: functional, Cavia porcellus; set-up: scale not given: the % may be the effect or the level left
Left cardiac atrium [2] = assay: Negative inotropic activity in potassium depolarized guinea pig left atrium assessed as reduction in developed tension after 30 mins; format: functional; conditions: Cavia porcellus, 0.5 h
Procedure, shortened: (§1)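 Guinea pig left atria electrically driven at 1 Hz. EC50 taken from log concentration−response curves by Litchfield and Wilcoxon probit analysis, n = 6−7. Not calculated when the maximum effect was below 50%.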

Right cardiac atrium [3] = assay: Negative chronotropic activity in potassium depolarized guinea pig right atrium assessed as reduction in atrial rate at 10^-5 M after 30 mins; format: functional, Cavia porcellus; set-up: scale not given: the % may be the effect or the level left
Aorta [4] = assay: Vasorelaxant activity in potassium depolarized guinea pig aorta assessed as inhibition of calcium-induced contraction at 10^-4 M after 30 mins; format: functional, Cavia porcellus; set-up: scale not given: the % may be the effect or the level left
Procedure, shortened: (§2)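 Guinea pig aortic strips depolarized with K+ (80 mM). Calcium-induced contraction measured; inhibition expressed as percent change from control, n = 3−5.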

Right cardiac atrium [5] = assay: Negative chronotropic activity in potassium depolarized guinea pig right atrium assessed as reduction in atrial rate at 50 uM after 30 mins; format: functional, Cavia porcellus; set-up: scale not given: the % may be the effect or the level left
Aorta [6] = assay: Vasorelaxant activity in potassium depolarized guinea pig aorta assessed as inhibition of calcium-induced contraction at 50 uM after 30 mins; format: functional, Cavia porcellus; set-up: scale not given: the % may be the effect or the level left; procedure, shortened: as §2
Left cardiac atrium [7] = assay: Negative inotropic activity in potassium depolarized guinea pig left atrium assessed as reduction in developed tension at 10^-4 M after 30 mins; format: functional, Cavia porcellus; set-up: scale not given: the % may be the effect or the level left
Right cardiac atrium [8] = assay: Negative chronotropic activity in potassium depolarized guinea pig right atrium assessed as reduction in atrial rate at 10^-4 M after 30 mins; format: functional, Cavia porcellus; set-up: scale not given: the % may be the effect or the level left
[9] = Relaxant activity in potassium depolarized guinea pig ileum longitudinal smooth muscle assessed as inhibition of calcium-induced contraction at 10^-4 M after 30 mins; format: functional, Cavia porcellus; set-up: scale not given: the % may be the effect or the level left
[10] = Relaxant activity in potassium depolarized guinea pig ileum longitudinal smooth muscle assessed as inhibition of calcium-induced contraction after 30 mins; format: functional, tissue-based; conditions: Cavia porcellus, 0.5 h
Left cardiac atrium [11] = assay: Negative inotropic activity in potassium depolarized guinea pig left atrium assessed as reduction in developed tension; format: functional; conditions: Cavia porcellus; procedure, shortened: as §1
Aorta [12] = assay: Vasorelaxant activity in potassium depolarized guinea pig aorta assessed as relaxation of calcium-induced contraction; format: functional, tissue-based; conditions: Cavia porcellus; procedure, shortened: as §2
Left cardiac atrium [13] = assay: Negative inotropic activity in potassium depolarized guinea pig left atrium assessed as reduction in developed tension at 10^-5 M; format: functional, Cavia porcellus; set-up: scale not given: the % may be the effect or the level left
Aorta [14] = assay: Vasorelaxant activity in potassium depolarized guinea pig aorta assessed as inhibition of calcium-induced contraction at 10^-6 M; format: functional, Cavia porcellus; set-up: scale not given: the % may be the effect or the level left
Procedure, shortened: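 Guinea pig aortic strips depolarized with 80 mM K+, then contracted by calcium addition. The read-out is percent inhibition of the calcium-induced contraction, expressed as percent change from control, with n = 3–5.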

Cytochrome P450 3A4 [15] = target: T1, Cytochrome P450 3A4 (Homo sapiens, UniProt P08684); assay: Inhibition of CYP3A4 in human liver microsomes using midazolam as substrate after 4 mins by LC-MS analysis
T1 sequence (P08684 whole entry): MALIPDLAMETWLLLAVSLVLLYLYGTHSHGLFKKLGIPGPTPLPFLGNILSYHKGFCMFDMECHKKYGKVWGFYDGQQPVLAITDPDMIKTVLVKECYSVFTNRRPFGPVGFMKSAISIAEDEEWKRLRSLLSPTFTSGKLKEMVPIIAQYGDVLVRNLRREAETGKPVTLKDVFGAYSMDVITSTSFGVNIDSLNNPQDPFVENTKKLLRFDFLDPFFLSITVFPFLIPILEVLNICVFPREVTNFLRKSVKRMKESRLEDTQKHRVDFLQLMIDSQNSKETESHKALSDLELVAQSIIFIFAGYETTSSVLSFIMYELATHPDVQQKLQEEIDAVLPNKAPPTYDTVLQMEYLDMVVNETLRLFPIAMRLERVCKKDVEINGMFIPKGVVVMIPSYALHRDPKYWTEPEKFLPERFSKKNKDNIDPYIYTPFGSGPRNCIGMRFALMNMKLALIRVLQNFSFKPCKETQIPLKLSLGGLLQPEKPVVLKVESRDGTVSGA

Left cardiac atrium [16] = assay: Negative inotropic activity in potassium depolarized guinea pig left atrium assessed as reduction in developed tension at 5 uM after 30 mins; format: functional, Cavia porcellus; set-up: scale not given: the % may be the effect or the level left
Cytochrome P450 2C19 = Cytochrome P450 2C19 (Homo sapiens, UniProt P33261); assay: Inhibition of CYP2C19 in human liver microsomes using (S)-mephenytoin as substrate after 40 mins by LC-MS analysis
Chain of Cytochrome P450 2C19 (P33261 whole entry): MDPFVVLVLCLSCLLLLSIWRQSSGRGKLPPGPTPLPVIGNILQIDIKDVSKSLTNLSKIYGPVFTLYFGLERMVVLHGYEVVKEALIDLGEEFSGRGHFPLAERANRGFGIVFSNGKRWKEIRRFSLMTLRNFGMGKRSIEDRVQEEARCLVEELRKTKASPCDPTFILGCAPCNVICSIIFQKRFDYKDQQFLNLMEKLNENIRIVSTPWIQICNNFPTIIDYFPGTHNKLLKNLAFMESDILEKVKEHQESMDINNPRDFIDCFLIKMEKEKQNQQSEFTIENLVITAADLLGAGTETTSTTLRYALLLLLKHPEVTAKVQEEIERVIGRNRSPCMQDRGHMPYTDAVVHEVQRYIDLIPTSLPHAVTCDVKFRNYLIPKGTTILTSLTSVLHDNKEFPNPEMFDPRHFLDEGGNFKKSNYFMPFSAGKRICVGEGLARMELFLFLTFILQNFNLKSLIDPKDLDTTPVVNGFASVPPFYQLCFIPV

Cytochrome P450 2D6 = Cytochrome P450 2D6 (Homo sapiens, UniProt P10635); assay: Inhibition of CYP2D6 in human liver microsomes using dextromethorphan as substrate after 10 mins by LC-MS analysis
Chain of Cytochrome P450 2D6 (P10635 whole entry): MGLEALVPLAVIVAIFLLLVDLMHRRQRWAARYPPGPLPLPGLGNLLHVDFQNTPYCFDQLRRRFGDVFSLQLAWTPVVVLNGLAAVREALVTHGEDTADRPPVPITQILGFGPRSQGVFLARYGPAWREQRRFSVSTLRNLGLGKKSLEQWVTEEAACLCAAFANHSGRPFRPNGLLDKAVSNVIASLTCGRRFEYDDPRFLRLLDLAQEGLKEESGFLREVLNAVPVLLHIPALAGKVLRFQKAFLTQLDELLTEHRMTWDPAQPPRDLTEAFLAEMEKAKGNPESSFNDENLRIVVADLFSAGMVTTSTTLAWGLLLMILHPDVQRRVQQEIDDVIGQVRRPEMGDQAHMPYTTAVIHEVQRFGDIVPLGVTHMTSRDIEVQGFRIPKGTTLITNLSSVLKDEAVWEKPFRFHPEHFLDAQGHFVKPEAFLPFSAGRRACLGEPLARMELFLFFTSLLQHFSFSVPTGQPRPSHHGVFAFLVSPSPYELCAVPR

Liver microsome = assay: Stability in human liver microsomes at 1 uM after 2 to 60 mins by LC-MS analysis in absence of NADPH
Cytochrome P450 1A2 = target: T2, Cytochrome P450 1A2 (Homo sapiens, UniProt P05177); assay: Inhibition of CYP1A2 in human liver microsomes using phenacetin as substrate after 30 mins by LC-MS analysis
T2 sequence (P05177 whole entry): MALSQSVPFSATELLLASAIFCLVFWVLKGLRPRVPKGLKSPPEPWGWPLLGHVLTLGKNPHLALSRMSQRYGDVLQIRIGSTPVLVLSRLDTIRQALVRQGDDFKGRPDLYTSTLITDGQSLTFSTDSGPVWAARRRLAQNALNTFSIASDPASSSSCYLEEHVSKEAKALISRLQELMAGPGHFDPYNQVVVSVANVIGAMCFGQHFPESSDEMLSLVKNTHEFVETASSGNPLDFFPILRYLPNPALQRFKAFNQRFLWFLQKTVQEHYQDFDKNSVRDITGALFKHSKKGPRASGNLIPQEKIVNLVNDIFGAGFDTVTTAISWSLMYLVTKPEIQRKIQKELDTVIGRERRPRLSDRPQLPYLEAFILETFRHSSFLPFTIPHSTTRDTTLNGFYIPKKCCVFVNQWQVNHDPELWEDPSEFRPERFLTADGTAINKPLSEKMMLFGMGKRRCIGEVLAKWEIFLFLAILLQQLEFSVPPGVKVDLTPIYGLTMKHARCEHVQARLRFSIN

Cytochrome P450 2C9 = Cytochrome P450 2C9 (Homo sapiens, UniProt P11712); assay: Inhibition of CYP2C9 in human liver microsomes using tolbutamide as substrate after 20 mins by LC-MS analysis
Chain of Cytochrome P450 2C9 (P11712 whole entry): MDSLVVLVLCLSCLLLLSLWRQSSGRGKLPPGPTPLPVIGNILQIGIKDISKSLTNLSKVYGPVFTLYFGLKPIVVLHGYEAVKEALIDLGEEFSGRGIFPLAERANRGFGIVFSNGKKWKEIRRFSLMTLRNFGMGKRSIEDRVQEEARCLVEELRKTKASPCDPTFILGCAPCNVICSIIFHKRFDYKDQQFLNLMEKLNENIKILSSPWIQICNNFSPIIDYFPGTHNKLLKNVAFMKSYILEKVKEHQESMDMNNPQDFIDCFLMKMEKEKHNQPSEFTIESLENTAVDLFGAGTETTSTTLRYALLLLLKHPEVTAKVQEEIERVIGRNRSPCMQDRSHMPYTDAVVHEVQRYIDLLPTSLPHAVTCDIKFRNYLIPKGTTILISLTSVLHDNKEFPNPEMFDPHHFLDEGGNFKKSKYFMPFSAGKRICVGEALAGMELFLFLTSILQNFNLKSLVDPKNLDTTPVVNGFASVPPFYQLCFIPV

Cytochrome P450 3A4 [17] = target: T1, Cytochrome P450 3A4; assay: Inhibition of CYP3A4 in human liver microsomes using testosterone as substrate after 5 mins by LC-MS analysis
Left cardiac atrium [18] = assay: Negative inotropic activity in potassium depolarized guinea pig left atrium assessed as reduction in developed tension at 10^-5 M after 30 mins; format: functional, Cavia porcellus; set-up: scale not given: the % may be the effect or the level left
Right cardiac atrium [19] = assay: Negative chronotropic activity in potassium depolarized guinea pig right atrium assessed as reduction in atrial rate at 10^-6 M after 30 mins; format: functional, Cavia porcellus; set-up: scale not given: the % may be the effect or the level left
[20] = Relaxant activity in potassium depolarized guinea pig ileum longitudinal smooth muscle assessed as inhibition of calcium-induced contraction at 50 uM after 30 mins; format: functional, Cavia porcellus; set-up: scale not given: the % may be the effect or the level left
Left cardiac atrium [21] = assay: Negative inotropic activity in potassium depolarized guinea pig left atrium assessed as reduction in developed tension at 10^-6 M after 30 mins; format: functional, Cavia porcellus; set-up: scale not given: the % may be the effect or the level left

| EC50 (Left cardiac atrium [2]) | Structure (SMILES) | Activity (Left cardiac atrium [1]) | Activity (Aorta [4]) | Activity (Right cardiac atrium [5]) | Activity (Right cardiac atrium [8]) | also measured |
| --- | --- | --- | --- | --- | --- | --- |
| 0.87 µM | CC1=CSC(OCC2CCCCC2)(c2ccccc2)c2noc(=O)n21 (stereo unspecified) | – | 14% | – | 2% | Activity (Left cardiac atrium [7]): 56% |
| 0.39 µM | O=c1onc2n1-c1ccccc1SC2(OCC(F)(F)F)c1ccccc1 (stereo unspecified) | 75% | 6% | – | 13% | Activity [9]: 75%; IC50 [10]: 14.5 µM |
| 1.19 µM | CC1=CSC(OC(C)C)(c2ccccc2)c2noc(=O)n21 (stereo unspecified) | – | 39% | – | – | Activity (Left cardiac atrium [7]): 82%; Activity (Right cardiac atrium [19]): 25%; Activity [20]: 97%; IC50 [10]: 4.82 µM |
| 0.28 µM | O=c1onc2n1-c1ccccc1SC2(OCC1CCCCC1)c1ccccc1 (stereo unspecified) | 86% | 3% | – | 6% | – |

More lines, now with the values behind:

| Structure (SMILES) | EC50 (Left cardiac atrium [2]) | Activity (Left cardiac atrium [1]) | Activity (Aorta [4]) | Activity (Right cardiac atrium [5]) | Activity (Right cardiac atrium [8]) | also measured |
| --- | --- | --- | --- | --- | --- | --- |
| COc1ccccc1C1(O)SC=C(C)n2c1noc2=O (stereo unspecified) | 0.93 µM | 94% | 25% | – | – | Activity (Right cardiac atrium [3]): 11% |
| COc1cccc(C2(O)SC=C(C)n3c2noc3=O)c1 (stereo unspecified) | 0.49 µM | 86% | – | 16% | – | Activity (Aorta [6]): 10% |
| COc1ccc(CCN(C)CCCC(C#N)(c2ccc(OC)c(OC)c2)C(C)C)cc1OC (stereo unspecified) | – | – | – | – | – | EC50 (Left cardiac atrium [11]): 0.61 µM; IC50 (Aorta [12]): 0.38 µM; Activity (Left cardiac atrium [13]): 84%; Activity (Aorta [14]): 95% |
| CC1=CSC(OCC(F)(F)F)(c2ccccc2)c2noc(=O)n21 (stereo unspecified) | 0.14 µM | – | 28% | – | 6% | IC50 (Cytochrome P450 3A4 [15]): > 20 µM; Activity (Left cardiac atrium [16]): 79%; Activity [9]: 95%; IC50 [10]: 9.82 µM; IC50 (Cytochrome P450 2C19): 2.4 µM; IC50 (Cytochrome P450 2D6): 16.5 µM; Stability (Liver microsome): Stable; IC50 (Cytochrome P450 1A2): > 20 µM; IC50 (Cytochrome P450 2C9): 18.4 µM; IC50 (Cytochrome P450 3A4 [17]): > 20 µM |
| COc1ccc(C2(OCC3CCCCC3)SC=C(C)n3c2noc3=O)cc1 (stereo unspecified) | 0.66 µM | – | 21% | – | 3% | Activity (Left cardiac atrium [7]): 80% |
| COc1ccc(C2(OC(C)C)SC=C(C)n3c2noc3=O)cc1 (stereo unspecified) | 0.43 µM | – | 11% | 14% | – | Activity (Left cardiac atrium [18]): 69% |
| COc1ccccc1C1(OCC2CCCCC2)SC=C(C)n2c1noc2=O (stereo unspecified) | 0.48 µM | 89% | 17% | 22% | – | – |
| CCOC1(c2ccccc2OC)SC=C(C)n2c1noc2=O (stereo unspecified) | 0.14 µM | – | 28% | – | – | Activity (Left cardiac atrium [16]): 85%; Activity (Right cardiac atrium [3]): 29% |
| COc1ccc(C2(O)Sc3ccccc3-n3c2noc3=O)cc1 (stereo unspecified) | 0.1 µM | – | – | 26% | – | Activity (Left cardiac atrium [21]): 95%; Activity (Aorta [6]): 19% |
| COc1cccc(C2(OC(C)C)SC=C(C)n3c2noc3=O)c1 (stereo unspecified) | 0.064 µM | 84% | 36% | 2% | – | Activity [20]: 98%; IC50 [10]: 3.53 µM |
